# Test results taken from ChEMBL document CHEMBL5223165, “Discovery of Coumarin-Based MEK1/2 PROTAC Effective in Human Cancer Cells” (ACS Med Chem Lett, 2023).
# pIC50: −log10 of the molar value. Calls of active or inactive are those of the source. The rule behind the calls is not given here.
# Experiments:
# [1] = biological target: T1, von Hippel-Lindau disease tumor suppressor/Dual specificity mitogen-activated protein kinase kinase 2/Dual specificity mitogen-activated protein kinase kinase 1 (Homo sapiens) (UniProt P36507+Q02750+P40337); assay: Protac activity at VHL/MEK1/2 in human A549 cells assessed as MEK1/2 degradation at 10 uM incubated for 24 hrs by Western blot analysis relative to control; type: cell-based
# [2] = biological target: T1, von Hippel-Lindau disease tumor suppressor/Dual specificity mitogen-activated protein kinase kinase 2/Dual specificity mitogen-activated protein kinase kinase 1 (Homo sapiens); assay: Protac activity at VHL/MEK1/2 in human A549 cells assessed as MEK1/2 degradation at 1 uM incubated for 24 hrs by Western blot analysis relative to control; type: cell-based
# [3] = test system: A-375; assay: Antiproliferative activity against human A-375 cells assessed as inhibition of cell growth at 10 uM incubated for 48 hrs by MTT assay; type: functional; design: scale not given: the % may be the effect or the level left
# [4] = test system: A-375; assay: Antiproliferative activity against human A-375 cells incubated for 4 days by MTT assay; type: functional, cell-based; settings: A-375, 96 h
# [5] = biological target: T2, Protein cereblon/Dual specificity mitogen-activated protein kinase kinase 1/Dual specificity mitogen-activated protein kinase kinase 2 (Homo sapiens) (UniProt P36507+Q02750+Q96SW2); assay: Protac activity at CRBN/MEK1/2 in human A549 cells assessed as MEK1/2 degradation at 10 uM incubated for 24 hrs by Western blot analysis relative to control; type: cell-based
# [6] = biological target: T3, Dual specificity mitogen-activated protein kinase kinase; MEK1/2 (Homo sapiens, UniProt P36507+Q02750); assay: Induction of MEK1/2 degradation in human A549 cells at 1 uM incubated for 4 hrs by Western blot analysis; type: cell-based
# How it was run: (§1)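 Time course in A549 cells at 1 μM degrader, sampled at several time points up to 24 h. MEK1/2 protein reduction was judged by Western blot at each time point.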
# [7] = biological target: T3, Dual specificity mitogen-activated protein kinase kinase; MEK1/2; assay: Induction of MEK1/2 degradation in human A549 cells at 1 uM incubated for 24 hrs by Western blot analysis; type: cell-based; how it was run: as §1
# [8] = biological target: Dual specificity mitogen-activated protein kinase kinase 1 (Homo sapiens, UniProt Q02750); assay: Induction of MEK1 degradation in human A549 cells incubated for 24 hrs by Western blot analysis; type: cell-based
# How it was run: (§2)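 A549 cells exposed to a range of degrader concentrations for 24 h. MEK1 and MEK2 protein levels were read by Western blot, and a separate half-maximal degradation concentration (DC50) was derived for each.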
# [9] = biological target: Dual specificity mitogen-activated protein kinase kinase 2 (Homo sapiens, UniProt P36507); assay: Induction of MEK2 degradation in human A549 cells incubated for 24 hrs by Western blot analysis; type: cell-based; how it was run: as §2
# [10] = biological target: T3, Dual specificity mitogen-activated protein kinase kinase; MEK1/2; assay: Induction of MEK1/2 degradation in human A-375 cells incubated for 24 hrs by Western blot analysis; type: cell-based
# How it was run: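 A375 cells were given a concentration series of degrader for 24 h. MEK1/2 protein was quantified by immunoblot, and the DC50 (half-maximal degradation concentration) was taken from the dose-response.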
# [11] = biological target: T3, Dual specificity mitogen-activated protein kinase kinase; MEK1/2; assay: Induction of MEK1/2 degradation in human A549 cells at 1 uM incubated for 24 hrs in presence of 3-(3-amino-2-fluorobenzyl)-4-methyl-7-(pyrimidin-2-yloxy)-2H-chromen-2-one by Western blot analysis; type: cell-based
# [12] = biological target: T3, Dual specificity mitogen-activated protein kinase kinase; MEK1/2; assay: Induction of MEK1/2 degradation in human A549 cells at 1 uM incubated for 24 hrs in presence of (2S,4R)-1-((S)-2-amino-3,3-dimethylbutanoyl)-4-hydroxy-N-((S)-1-(4-(4-methylthiazol-5-yl)phenyl)ethyl)pyrrolidine-2-carboxamide by Western blot analysis; type: cell-based
# [13] = biological target: T3, Dual specificity mitogen-activated protein kinase kinase; MEK1/2; assay: Induction of MEK1/2 degradation in human A549 cells at 1 uM incubated for 24 hrs in presence of MLN4924 by Western blot analysis; type: cell-based
# [14] = biological target: T3, Dual specificity mitogen-activated protein kinase kinase; MEK1/2; assay: Induction of MEK1/2 degradation in human A549 cells at 1 uM incubated for 24 hrs in presence of MG132 by Western blot analysis; type: cell-based
# [15] = biological target: T3, Dual specificity mitogen-activated protein kinase kinase; MEK1/2; assay: Induction of MEK1/2 degradation in human A549 cells assessed as reduction in pERK1/2 levels at 1 to 30 uM incubated for 24 hrs by Western blot analysis; type: cell-based; settings: dose 1-30 µM
# [16] = test system: A549; assay: Antiproliferative activity against human A549 cells incubated for 4 days by MTT assay; type: functional, cell-based; settings: A549, 96 h
# [17] = Selectivity ratio of IC50 for human A549 cells to IC50 for human A-375 cells; type: functional
# [18] = biological target: T2, Protein cereblon/Dual specificity mitogen-activated protein kinase kinase 1/Dual specificity mitogen-activated protein kinase kinase 2 (Homo sapiens); assay: Protac activity at CRBN/MEK1/2 in human A549 cells assessed as MEK1/2 degradation at 1 uM incubated for 24 hrs by Western blot analysis relative to control; type: cell-based
# T1 sequence (P36507 whole entry, looked up): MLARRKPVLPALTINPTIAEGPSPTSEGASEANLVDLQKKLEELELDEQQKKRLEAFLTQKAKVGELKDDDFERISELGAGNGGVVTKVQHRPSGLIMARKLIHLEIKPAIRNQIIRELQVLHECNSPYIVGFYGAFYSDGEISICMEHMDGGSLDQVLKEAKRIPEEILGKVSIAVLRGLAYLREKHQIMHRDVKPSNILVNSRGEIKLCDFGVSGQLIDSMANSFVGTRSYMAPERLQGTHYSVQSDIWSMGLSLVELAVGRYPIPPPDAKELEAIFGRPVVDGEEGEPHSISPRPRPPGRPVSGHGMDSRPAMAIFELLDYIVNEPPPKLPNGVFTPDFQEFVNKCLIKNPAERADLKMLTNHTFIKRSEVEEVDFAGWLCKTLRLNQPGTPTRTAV
# T1 sequence (P40337 whole entry, looked up): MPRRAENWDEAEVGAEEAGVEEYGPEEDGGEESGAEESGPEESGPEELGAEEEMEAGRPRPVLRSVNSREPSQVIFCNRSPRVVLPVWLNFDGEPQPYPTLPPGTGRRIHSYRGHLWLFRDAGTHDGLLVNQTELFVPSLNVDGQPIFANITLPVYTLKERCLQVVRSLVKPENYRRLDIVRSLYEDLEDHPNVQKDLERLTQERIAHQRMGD
# T1 sequence (Q02750 whole entry, looked up): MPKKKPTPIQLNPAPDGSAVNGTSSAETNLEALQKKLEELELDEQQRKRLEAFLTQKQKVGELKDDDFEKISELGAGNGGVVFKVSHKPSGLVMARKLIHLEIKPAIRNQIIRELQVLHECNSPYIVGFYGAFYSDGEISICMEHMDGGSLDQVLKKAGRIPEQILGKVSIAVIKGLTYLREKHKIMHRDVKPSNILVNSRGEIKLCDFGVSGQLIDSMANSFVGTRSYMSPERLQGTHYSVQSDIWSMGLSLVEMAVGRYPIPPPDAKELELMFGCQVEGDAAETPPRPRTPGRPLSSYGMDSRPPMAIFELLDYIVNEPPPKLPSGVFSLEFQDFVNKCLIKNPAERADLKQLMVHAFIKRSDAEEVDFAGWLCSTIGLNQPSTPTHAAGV
# T3 sequence (P36507 whole entry, looked up): as the sequence (P36507 whole entry, looked up) above
# T3 sequence (Q02750 whole entry, looked up): as the sequence (Q02750 whole entry, looked up) above
# T2 sequence (P36507 whole entry, looked up): as the sequence (P36507 whole entry, looked up) above
# T2 sequence (Q02750 whole entry, looked up): as the sequence (Q02750 whole entry, looked up) above
# T2 sequence (Q96SW2 whole entry, looked up): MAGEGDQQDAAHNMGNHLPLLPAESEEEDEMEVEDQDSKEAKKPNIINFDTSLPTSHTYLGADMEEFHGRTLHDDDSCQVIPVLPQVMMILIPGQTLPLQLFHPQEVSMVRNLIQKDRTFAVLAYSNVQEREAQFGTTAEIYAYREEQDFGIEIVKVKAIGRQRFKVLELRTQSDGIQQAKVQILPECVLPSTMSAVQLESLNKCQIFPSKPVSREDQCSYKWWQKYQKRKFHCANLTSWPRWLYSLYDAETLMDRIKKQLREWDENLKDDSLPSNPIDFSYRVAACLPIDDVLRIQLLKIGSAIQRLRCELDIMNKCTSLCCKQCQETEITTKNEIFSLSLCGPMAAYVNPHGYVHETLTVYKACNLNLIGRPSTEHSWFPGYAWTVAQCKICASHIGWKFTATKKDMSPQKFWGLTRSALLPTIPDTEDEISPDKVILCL
# Sequence of Dual specificity mitogen-activated protein kinase kinase 2 (P36507 whole entry): as the sequence (P36507 whole entry, looked up) above
# Sequence of Dual specificity mitogen-activated protein kinase kinase 1 (Q02750 whole entry): as the sequence (Q02750 whole entry, looked up) above
smiles,measurement,setting,value
Cc1ncsc1-c1ccc([C@H](C)NC(=O)[C@@H]2C[C@@H](O)CN2C(=O)[C@@H](NCCOCCOCCn2cc(CNc3cccc(Cc4c(C)c5ccc(Oc6ncccn6)cc5oc4=O)c3)nn2)C(C)(C)C)cc1,Activity,[1],inactive
Cc1ncsc1-c1ccc([C@H](C)NC(=O)[C@@H]2C[C@@H](O)CN2C(=O)[C@@H](NC(=O)CCC(=O)NCCCC(=O)Nc2cccc(Cc3c(C)c4ccc(Oc5ncccn5)cc4oc3=O)c2F)C(C)(C)C)cc1,Activity,[2],20%
same,Activity,[3],13%
Cc1ncsc1-c1ccc([C@H](C)NC(=O)[C@@H]2C[C@@H](O)CN2C(=O)[C@@H](NCCOCCOCCn2cc(CNc3cccc(Cc4c(C)c5ccc(Oc6ncccn6)cc5oc4=O)c3F)nn2)C(C)(C)C)cc1,Activity,[1],20%
CNS(=O)(=O)Nc1cccc(Cc2c(C)c3ccc(Oc4ncccn4)cc3oc2=O)c1F,pIC50,[4],5.72
Cc1c(Cc2cccc(NCc3cn(CCOCCOCCOCCNc4cccc5c4C(=O)N(C4CCC(=O)NC4=O)C5=O)nn3)c2)c(=O)oc2cc(Oc3ncccn3)ccc12 (configuration not stated),Activity,[5],inactive
Cc1c(Cc2cccc(NCc3cn(CCOCCOCCOCCOCCNc4cccc5c4C(=O)N(C4CCC(=O)NC4=O)C5=O)nn3)c2F)c(=O)oc2cc(Oc3ncccn3)ccc12 (configuration not stated),Activity,[5],inactive
Cc1ncsc1-c1ccc([C@H](C)NC(=O)[C@@H]2C[C@@H](O)CN2C(=O)[C@@H](NC(=O)CCC(=O)NCCCCC(=O)Nc2cccc(Cc3c(C)c4ccc(Oc5ncccn5)cc4oc3=O)c2F)C(C)(C)C)cc1,Activity,[2],85%
same,Activity,[6],Active
same,Activity,[7],> 70%
same,DC50,[8],300 nM
same,DC50,[9],200 nM
same,DC50,[10],2800 nM
same,Activity,[11],inactive
same,Activity,[12],inactive
same,Activity,[13],inactive
same,Activity,[14],inactive
same,Activity,[15],Active
same,pIC50,[16],4.56
same,pIC50,[4],5.55
same,Ratio IC50,[17],10
same,Activity,[3],60%
Cc1ncsc1-c1ccc([C@H](C)NC(=O)[C@@H]2C[C@@H](O)CN2C(=O)[C@@H](NCCOCCOCCOCCn2cc(CNc3cccc(Cc4c(C)c5ccc(Oc6ncccn6)cc5oc4=O)c3)nn2)C(C)(C)C)cc1,Activity,[1],inactive
Cc1c(Cc2cccc(NCc3cn(CCOCCOCCOCCOCCOCCNc4cccc5c4C(=O)N(C4CCC(=O)NC4=O)C5=O)nn3)c2)c(=O)oc2cc(Oc3ncccn3)ccc12 (configuration not stated),Activity,[5],inactive
Cc1c(Cc2cccc(NCc3cn(CCOCCOCCOCCNc4cccc5c4C(=O)N(C4CCC(=O)NC4=O)C5=O)nn3)c2F)c(=O)oc2cc(Oc3ncccn3)ccc12 (configuration not stated),Activity,[5],inactive
Cc1c(Cc2cccc(NCc3cn(CCOCCOCCOCCOCCOCCNc4cccc5c4C(=O)N(C4CCC(=O)NC4=O)C5=O)nn3)c2F)c(=O)oc2cc(Oc3ncccn3)ccc12 (configuration not stated),Activity,[5],inactive
Cc1c(Cc2cccc(NC(=O)CCCCCNC(=O)CCC(=O)Nc3cccc4c3C(=O)N(C3CCC(=O)NC3=O)C4=O)c2F)c(=O)oc2cc(Oc3ncccn3)ccc12 (configuration not stated),Activity,[18],inactive
Cc1ncsc1-c1ccc([C@H](C)NC(=O)[C@@H]2C[C@@H](O)CN2C(=O)[C@@H](NCCOCCOCCOCCOCCOCCn2cc(CNc3cccc(Cc4c(C)c5ccc(Oc6ncccn6)cc5oc4=O)c3F)nn2)C(C)(C)C)cc1,Activity,[1],inactive
Cc1ncsc1-c1ccc([C@H](C)NC(=O)[C@@H]2C[C@@H](O)CN2C(=O)[C@@H](NC(=O)CCC(=O)NCCCC(=O)Nc2cccc(Cc3c(C)c4ccc(Oc5ncccn5)cc4oc3=O)c2)C(C)(C)C)cc1,Activity,[2],< 5%
same,Activity,[3],21%
Cc1c(Cc2cccc(NCc3cn(CCOCCOCCNc4cccc5c4C(=O)N(C4CCC(=O)NC4=O)C5=O)nn3)c2F)c(=O)oc2cc(Oc3ncccn3)ccc12 (configuration not stated),Activity,[5],inactive
Cc1ncsc1-c1ccc([C@H](C)NC(=O)[C@@H]2C[C@@H](O)CN2C(=O)[C@@H](NCCOCCOCCOCCOCCn2cc(CNc3cccc(Cc4c(C)c5ccc(Oc6ncccn6)cc5oc4=O)c3F)nn2)C(C)(C)C)cc1,Activity,[1],inactive
Cc1c(Cc2cccc(NC(=O)CCCCNC(=O)CCC(=O)Nc3cccc4c3C(=O)N(C3CCC(=O)NC3=O)C4=O)c2F)c(=O)oc2cc(Oc3ncccn3)ccc12 (configuration not stated),Activity,[18],< 5%
Cc1ncsc1-c1ccc([C@H](C)NC(=O)[C@@H]2C[C@@H](O)CN2C(=O)[C@@H](NC(=O)CCC(=O)NCCCCCCCC(=O)Nc2cccc(Cc3c(C)c4ccc(Oc5ncccn5)cc4oc3=O)c2F)C(C)(C)C)cc1,Activity,[2],78%
Cc1ncsc1-c1ccc([C@H](C)NC(=O)[C@@H]2C[C@@H](O)CN2C(=O)[C@@H](NC(=O)CCC(=O)NCCCCCCC(=O)Nc2cccc(Cc3c(C)c4ccc(Oc5ncccn5)cc4oc3=O)c2F)C(C)(C)C)cc1,Activity,[2],70%
Cc1c(Cc2cccc(NC(=O)CCCCCCNC(=O)CCC(=O)Nc3cccc4c3C(=O)N(C3CCC(=O)NC3=O)C4=O)c2F)c(=O)oc2cc(Oc3ncccn3)ccc12 (configuration not stated),Activity,[18],45%
Cc1c(Cc2cccc(NCc3cn(CCOCCOCCOCCOCCNc4cccc5c4C(=O)N(C4CCC(=O)NC4=O)C5=O)nn3)c2)c(=O)oc2cc(Oc3ncccn3)ccc12 (configuration not stated),Activity,[5],inactive
Cc1ncsc1-c1ccc([C@H](C)NC(=O)[C@@H]2C[C@@H](O)CN2C(=O)[C@@H](NC(=O)CCC(=O)NCCCCCCC(=O)Nc2cccc(Cc3c(C)c4ccc(Oc5ncccn5)cc4oc3=O)c2)C(C)(C)C)cc1,Activity,[2],< 5%
Cc1ncsc1-c1ccc([C@H](C)NC(=O)[C@@H]2C[C@@H](O)CN2C(=O)[C@@H](NCCOCCOCCOCCn2cc(CNc3cccc(Cc4c(C)c5ccc(Oc6ncccn6)cc5oc4=O)c3F)nn2)C(C)(C)C)cc1,Activity,[1],inactive
Cc1c(Cc2cccc(NCc3cn(CCOCCOCCNc4cccc5c4C(=O)N(C4CCC(=O)NC4=O)C5=O)nn3)c2)c(=O)oc2cc(Oc3ncccn3)ccc12 (configuration not stated),Activity,[5],inactive
Cc1ncsc1-c1ccc([C@H](C)NC(=O)[C@@H]2C[C@@H](O)CN2C(=O)[C@@H](NC(=O)CCC(=O)NCCCCCC(=O)Nc2cccc(Cc3c(C)c4ccc(Oc5ncccn5)cc4oc3=O)c2F)C(C)(C)C)cc1,Activity,[2],72%
Cc1c(Cc2cccc(NC(=O)CCCCCCCNC(=O)CCC(=O)Nc3cccc4c3C(=O)N(C3CCC(=O)NC3=O)C4=O)c2F)c(=O)oc2cc(Oc3ncccn3)ccc12 (configuration not stated),Activity,[18],30%
Cc1c(Cc2cccc(NC(=O)CCCNC(=O)CCC(=O)Nc3cccc4c3C(=O)N(C3CCC(=O)NC3=O)C4=O)c2F)c(=O)oc2cc(Oc3ncccn3)ccc12 (configuration not stated),Activity,[18],inactive
Cc1ncsc1-c1ccc([C@H](C)NC(=O)[C@@H]2C[C@@H](O)CN2C(=O)[C@@H](NCCOCCOCCOCCOCCn2cc(CNc3cccc(Cc4c(C)c5ccc(Oc6ncccn6)cc5oc4=O)c3)nn2)C(C)(C)C)cc1,Activity,[1],inactive
Cc1ncsc1-c1ccc([C@H](C)NC(=O)[C@@H]2C[C@@H](O)CN2C(=O)[C@@H](NCCOCCOCCOCCOCCOCCn2cc(CNc3cccc(Cc4c(C)c5ccc(Oc6ncccn6)cc5oc4=O)c3)nn2)C(C)(C)C)cc1,Activity,[1],inactive
Cc1ncsc1-c1ccc([C@H](C)NC(=O)[C@@H]2C[C@@H](O)CN2C(=O)[C@@H](NC(=O)CCC(=O)NCCCCCCCCCCCC(=O)Nc2cccc(Cc3c(C)c4ccc(Oc5ncccn5)cc4oc3=O)c2)C(C)(C)C)cc1,Activity,[2],< 5%
Cc1ncsc1-c1ccc([C@H](C)NC(=O)[C@@H]2C[C@@H](O)CN2C(=O)[C@@H](NC(=O)CCC(=O)NCCCCCCCCCCC(=O)Nc2cccc(Cc3c(C)c4ccc(Oc5ncccn5)cc4oc3=O)c2)C(C)(C)C)cc1,Activity,[2],< 5%
